Assays:
Cavia porcellus = species: Cavia porcellus; experiment: Compound was tested for inhibition of U-46,619 induced increase in tracheal pressure of guinea pigs; assay type: functional, Trachea; details: for ED50: Cavia porcellus, Trachea, read-out: ID50
Method in brief: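 Compound given i.v. to guinea pigs; tracheal pressure rise evoked with U46619 by the Konzett–Rossler technique; ID50 expressed in μg/kg.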

Homo sapiens = species: Homo sapiens; experiment: Compound was tested for inhibition of U-46,619 induced aggregation of human platelets; assay type: functional
Method in brief: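 Human platelet-rich plasma aggregated with the TP-receptor agonist U46619, with and without compound; inhibition of aggregation measured and IC50 expressed in μM.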

Oryctolagus cuniculus = species: Oryctolagus cuniculus; experiment: Compound was tested for inhibition of U-46,619 induced contraction of isolated rabbit saphenous vein; assay type: functional; details: for Kb: Oryctolagus cuniculus, Saphenous vein, read-out: pA2 (converted)
Method in brief: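 Isolated rabbit saphenous vein rings contracted with increasing U46619 concentrations in the absence or presence of compound; antagonism quantified as pA2 values.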

For O=C(O)CC/C=C\C[C@@H]1CO[C@H](c2ccccc2Cl)O[C@@H]1c1ccccc1O, the ED50 (Cavia porcellus) was 0.0007 mg/kg, the IC50 (Homo sapiens; Homo sapiens) was 13 nM and the Kb (Oryctolagus cuniculus) was 2.51 nM.

O=C(O)CCn1c2c(c3ccccc31)CC(NS(=O)(=O)c1ccc(F)cc1)CC2 (single isomer, unassigned) [RAMATROBAN] was tested, and the ED50 (Cavia porcellus) was 0.017 mg/kg, the IC50 (Homo sapiens; Homo sapiens) was 380 nM and the Kb (Oryctolagus cuniculus) was 12.6 nM.

Cc1ccc2c(c1CCC(=O)O)CCC(NS(=O)(=O)c1ccc(Cl)cc1)C2 (stereo in doubt) showed an ID50 (Cavia porcellus) of 0.035 mg/kg and an IC50 (Homo sapiens) of 230 nM.

With Cc1ccc2c(c1CCC(=O)O)CCC(NS(=O)(=O)c1ccc(Cl)cc1)C2 (stereo in doubt; 2a (l)) the ID50 (Cavia porcellus) was 0.015 mg/kg, the IC50 (Homo sapiens) was 780 nM and the pA2 (Oryctolagus cuniculus) was 8.2.

In the case of Cc1ccc2c(c1CCC(=O)O)CCC(NS(=O)(=O)c1ccc(Cl)cc1)C2 (stereo in doubt; 2a), the ID50 (Cavia porcellus) is reported as 0.031 mg/kg, the IC50 (Homo sapiens) is reported as 330 nM and the pA2 (Oryctolagus cuniculus) is reported as 8.9.

Reference: ChEMBL document CHEMBL1130822, “Synthesis and biological evaluation of new tetrahydronaphthalene derivatives as thromboxane receptor antagonists” (Bioorg Med Chem Lett, 1998)
